What follows are compounds tested against Nucleic Acid (assay: In vitro inhibition of decoding site of bacterial rRNA (within the 30S ribosomal subunit) encoding luciferase reporter in transcription-translation assay).
Format: functional, Bacteria
How it was run: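 Coupled transcription–translation in bacterial S30 extract. Compounds were preincubated with the extract, then NTPs, amino acids and a plasmid encoding firefly luciferase were added, and plates were incubated 20 min at 25 °C. After chilling on ice, luciferin substrate was added for 15 min at room temperature and luminescence was read. Doses spanned 1 mM to 100 nM with six replicates per concentration. IC50 came from a variable-slope fit of light units vs log(c).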
`NC1CC(N)C(C(=O)NCCCN2CCCC2=O)CC1O` (configuration not stated) gave an IC50 greater than 1000 µM.
With `NC1CC(N)C(C(=O)Nc2ccc(-c3cnco3)cc2)CC1O` (configuration not stated) the IC50 was 59 µM.
`NC1CC(N)C(C(=O)N2CCN(C3=NCCCN3)CC2)CC1O` (configuration not stated) was tested, and the IC50 was greater than 1000 µM.
With `NC(=O)C1CC(O)C(N)CC1N` (configuration not stated) the IC50 was greater than 1000 µM.
In the case of `NC1CC(N)C(C(=O)NCCN2CCOCC2)CC1O` (configuration not stated), the IC50 is reported as greater than 1000 µM.
For `NC1CC(N)C(OC2OC(CO)C(O)C(O)C2N)C(O)C1O` (configuration not stated), the IC50 was 3.9 µM.
`NC(=O)[C@H]1CCCN1C(=O)C1CC(O)C(N)CC1N` (some centres not stated) was tested, and the IC50 was greater than 1000 µM.
`NC1CC(N)C(C(=O)Nc2ccc(-n3ccnc3)cc2)CC1O` (configuration not stated) showed an IC50 of 290 µM.
With `N[C@@H]1C[C@H](N)[C@@H](O)[C@H](O)[C@H]1O` the IC50 was greater than 1000 µM.
`NC1CC(N)C(C(=O)N2CCC3(CC2)OCCO3)CC1O` (configuration not stated) was tested, and the IC50 was greater than 1000 µM.
Compound `NC1CC(N)C(C(=O)N2CCNCC2)CC1O` (configuration not stated) has an IC50 greater than 1000 µM.
`N#Cc1cccc(NC(=O)C2CC(O)C(N)CC2N)c1` (configuration not stated) showed an IC50 of 450 µM.

— ChEMBL document CHEMBL1134978, “Novel 2,5-dideoxystreptamine derivatives targeting the ribosomal decoding site RNA” (Bioorg Med Chem Lett, 2002)
